Measurements taken from ChEMBL document CHEMBL3853294, “Design, synthesis and biological evaluation of novel HSP70 inhibitors: N, N'-disubstituted thiourea derivatives” (Eur J Med Chem, 2016).

What was measured:
[1] = target: Chaperone protein DnaK (Escherichia coli) (UniProt P0A6Y8); assay: Inhibition of Escherichia coli DnaK ATPase activity at 200 uM incubated on shaker for 10 mins followed by 30 mins incubation by malachite green reagent based colorimetric assay
[2] = target: Chaperone protein DnaK (Escherichia coli) (UniProt P0A6Y8); assay: Inhibition of Escherichia coli DnaK ATPase activity incubated on shaker for 10 mins followed by 30 mins incubation by malachite green reagent based colorimetric assay
[3] = Growth inhibition of human BT/LapR1.0 cells at 10 uM after 72 hrs by cell titer-glo based luminescence assay; details: read-out: GI
Outline: (§1)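 Cells were trypsinised and seeded at 5000 cells/well, then cultured 24 h at 37 °C. Compound was added at 10 µM, alone or with 1 µM lapatinib, and incubated 72 h at 37 °C. CellTiter-Glo reagent was added at a volume equal to the medium, followed by 3 min shaking and 10 min at room temperature. Luminescence (ATP) was read and normalised to the blank control group.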

[4] = species on record: Homo sapiens; assay: Inhibition of HSP70 in human BT/LapR1.0 cells assessed as potentiation of 1 uM of lapatinib-induced growth inhibition after 72 hrs by measuring coefficient of drug interaction by cell titer-glo based luminescence assay
[5] = system: BT-474; assay: Potentiation of lapatinib-induced growth inhibition of human BT474 cells at 10 uM after 72 hrs by cell titer-glo based luminescence assay; format: functional; details: BT-474, 72 h, read-out: GI
Outline: as §1

[6] = system: BT-474; assay: Potentiation of lapatinib-induced growth inhibition of human BT474 cells assessed as coefficient of drug interaction after 72 hrs by cell titer-glo based luminescence assay; format: functional
[7] = species on record: Homo sapiens; assay: Inhibition of HSP70 in human BT/LapR1.0 cells assessed as potentiation of 1 uM of lapatinib-induced growth inhibition at 10 uM after 72 hrs by cell titer-glo based luminescence assay
Outline: as §1

[8] = Growth inhibition of human BT474 cells at 10 uM after 72 hrs by cell titer-glo based luminescence assay; parameters: species or system BT-474; details: read-out: GI
Outline: as §1

inhibition [1] [%] | inhibition [2] | Compound | inhibition at 72 h, 10 µM [3] [%] | Activity [4] | inhibition of growth at 10 µM [5] [%] | Activity [6] | growth inhibition (GI) [7] [%] | inhibition at 72 h, 10 µM [8] [%]
43 | Dose-dependent effect | N#Cc1ccc(COC[C@H]2O[C@@H](n3c(NCc4ccc(Cl)c(Cl)c4)nc4c(N)ncnc43)[C@H](O)[C@@H]2O)cc1 | – | – | – | – | – | –
53 | Dose-dependent effect | COc1ccc(-c2nc(-c3cc(C(F)(F)F)cc(C(F)(F)F)c3)n(Cc3ccc(C(N)=O)cc3)c2-c2ccc(OC)cc2)cc1 | – | – | – | – | – | –
44.1 | – | COc1cc(/C=C/C(=O)NC(CC(C)(C)C)NC(=S)Nc2ccccc2)cc(OC)c1OC (stereo unspecified) | 40.9 | < 1 | 90.9 | 0.65 | 62.3 | 19
